According to ChEMBL document CHEMBL5034042 (ACS Med Chem Lett, 2022):

Tests used:
[1] = molecular target: T1, Trace amine-associated receptor 1 (Homo sapiens, UniProt Q96RJ0); assay: Agonist activity at recombinant human TAAR1 expressed in CHO-K1 cells assessed as increase in intracellular cAMP incubated for 30 mins by HTRF analysis; assay type: functional, cell-based
T1 sequence (Q96RJ0 whole entry): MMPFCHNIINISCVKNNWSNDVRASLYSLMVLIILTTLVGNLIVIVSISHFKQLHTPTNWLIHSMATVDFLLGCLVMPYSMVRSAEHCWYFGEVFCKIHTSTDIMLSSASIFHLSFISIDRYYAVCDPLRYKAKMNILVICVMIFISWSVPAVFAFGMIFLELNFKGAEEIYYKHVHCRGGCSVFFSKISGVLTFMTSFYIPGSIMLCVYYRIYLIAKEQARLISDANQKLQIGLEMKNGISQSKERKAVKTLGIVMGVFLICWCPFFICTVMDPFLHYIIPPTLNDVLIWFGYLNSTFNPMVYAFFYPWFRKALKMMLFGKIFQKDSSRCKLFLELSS
Outline: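 Human TAAR1 agonism was measured in a single study under identical conditions.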

[2] = molecular target: T2, Trace amine-associated receptor 1 (Homo sapiens) (UniProt Q96RJ0); assay: Agonist activity at recombinant human TAAR1 expressed in CHO-K1 cells assessed as maximal increase in intracellular cAMP incubated for 30 mins by HTRF analysis relative to control; assay type: functional, cell-based; conditions: filed as agonist
T2 sequence (whole entry): T1 sequence (Q96RJ0 whole entry)
Outline: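 Maximal response (Emax) is expressed relative to a p-tyramine control applied to each plate. Values were run in triplicate under identical conditions in a single study and are reported as mean ± SEM (n = 3).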

Structure (SMILES)	EC50 [1]	Emax [2]
CNCC1OCCCc2ccsc21 (racemic)	321 nM	113%
CNC[C@H](O)c1ccc(O)cc1	4730 nM	113%
NCC[C@@H]1OCCc2ccsc21	233 nM	105%
NCCc1c[nH]c2ccc(O)cc12 [SEROTONIN]	35100 nM	75%
NC[C@@H]1OCCc2ccsc21	3.5 nM	110%
NCCc1cccc(O)c1	339 nM	109%
NCC1OCCCc2ccsc21 (racemic)	65 nM	111%
NCCc1ccc(O)c(O)c1		97%
NCCc1cccs1	8.3 nM	113%
NCCc1ccsc1	25 nM	112%
NC[C@@H](O)c1ccc(O)cc1	4110 nM	108%
NCC(O)c1ccc(O)c(O)c1 (configuration not stated)	12200 nM	99%
NCCc1ccc(O)cc1 [TYRAMINE]	76 nM	111%
CN(C)C[C@@H]1OCCc2ccsc21	203 nM	112%
NC[C@H](O)c1ccc(O)cc1	1570 nM	116%
COc1cc(CCN)ccc1O	308 nM	101%
NCCc1ccccc1 [PHENETHYLAMINE]	15 nM	111%
NCCc1c[nH]c2ccccc12 [TRYPTAMINE]	2210 nM	102%
CNC[C@@H]1OCCc2sccc21	113 nM	110%
CNC[C@]1(C)OCCc2ccsc21	45700 nM	95%
NCCc1ccc(Oc2ccc(O)cc2)c(I)c1	225 nM	105%
CNCC1OCCc2cscc21 (configuration not stated)	290 nM	112%
CNCCc1ccccc1	151 nM	111%
c1cc2c(s1)[C@H](CN1CCCC1)OCC2	7200 nM	113%
